Screens deposited in PubChem by Broad Institute.
Rows were chosen to be rich in hits. Some 1.7% of all compounds tested hit in one or more screens of this group.
Statin myotox sup – suppressors of simvastatin-induced myotoxicity in C2C12 myotubes. ATP luminescence, 48 h; scaled: DMSO 0, geranylgeraniol control 100. rescue of ATP level, % at 7.49 µM. hit rate 0.78% among 330,000. AID 602340;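 active = mean ATP rescue above about 67%, or every replicate alone reaching that limit, limit read from the data, passing the limit was not always enough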;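 note: myotubes were challenged with 10 µM simvastatin during compound exposure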
Vif imaging – HIV Vif inhibition. hit rate 0.35% among 340,000. HEK293T cells, Vif self-association by quenched fluorescence, imaging, 24 h. inhibition, % at 7.49 µM; in the data active = inhibition above about 50%, passing the limit was not always enough
SR-BI DiI inh – blocks mouse SR-BI lipid uptake from DiI-HDL. Q61009. ldlA[mSR-BI] CHO cells, DiI-HDL uptake fluorescence, 3 h. inhibition, % at 12.5 µM. hit rate 0.96% among 320,000;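 active = mean replicate inhibition of at least 70% and a set share of replicates each scoring 70 or more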
Target sequence (Q61009 whole entry, looked up): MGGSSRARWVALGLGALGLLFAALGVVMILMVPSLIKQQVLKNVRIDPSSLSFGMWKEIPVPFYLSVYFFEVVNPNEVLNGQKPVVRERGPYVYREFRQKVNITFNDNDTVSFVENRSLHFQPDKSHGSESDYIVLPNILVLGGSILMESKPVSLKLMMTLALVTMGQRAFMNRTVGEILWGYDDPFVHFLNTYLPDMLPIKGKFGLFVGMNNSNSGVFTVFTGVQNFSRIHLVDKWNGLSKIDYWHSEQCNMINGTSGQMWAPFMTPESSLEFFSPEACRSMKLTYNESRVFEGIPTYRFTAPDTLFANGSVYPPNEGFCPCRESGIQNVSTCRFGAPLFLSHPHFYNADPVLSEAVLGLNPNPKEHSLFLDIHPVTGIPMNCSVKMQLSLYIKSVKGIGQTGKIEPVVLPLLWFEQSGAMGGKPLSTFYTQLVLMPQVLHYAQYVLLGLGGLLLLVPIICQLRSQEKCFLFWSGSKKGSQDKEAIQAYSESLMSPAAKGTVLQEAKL
SR-BI uptake up – activators of SR-BI mediated HDL lipid uptake | CHO ldlA[mSR-BI] cells, DiI-HDL uptake fluorescence, 3 h; 100 = double the neutral-control signal | activation, % at 12.5 µM | hit rate 0.096% among 320,000 | AID 504775;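 active = mean replicate activation of at least 60% and every replicate at or above 60%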
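System: CHO ldlA[mSR-BI] cells / Medium: HEPES-buffered (25 mM, pH 7.4) F12 plus 0.5% BSA / Probe or stimulus: labelled HDL, 10 µg/mL / Doses: single compound concentration, delivered by pin transfer / Schedule: 3 h, 37 °C / Measured by: DiI fluorescence, bottom read / Measure: cell-associated DiI fluorescence as measure of HDL uptake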
A number is an active result; - = inactive; . = no result shown; ! = a repeat was not active.

SMILES | Statin myotox sup | Vif imaging | SR-BI DiI inh | SR-BI uptake up
Cc1ccc(C(=O)Nc2ccc(C(=O)N/N=C/c3ccc(C)o3)cc2)cc1 | - | - | 80 | -
COC(=O)c1ccc(/C=C/c2c(-c3ccc(OC)cc3)oc3ccccc23)cc1 | - | - | - | -
COc1ccc([N+](=O)[O-])cc1NC(=O)c1ccc(-n2nc(C)cc2C)cc1 | . | - | 90.1 | -
C[C@@H]1CN([C@H](C)CO)C(=O)c2cc(NC(=O)Cn3cnnn3)ccc2O[C@H]1CN(C)S(=O)(=O)c1cccs1 | - | . | . | .
Nc1ccc(C(=O)Nc2ccc3cc(S(=O)(=O)O)ccc3c2)cc1 | 93.3 | - | - | -
Cc1ccc(-c2cc(C(F)F)n3ncc(C(=O)N4CCc5ccccc54)c3n2)cc1 | . | - | - | -
COCC(=O)Nc1ccc2c(c1)[C@H]1C[C@H](CC(=O)O)O[C@H](CO)[C@H]1O2 | - | . | . | .
CCOC(=O)/C=C/c1ccc2c(c1)S(=O)(=O)N(c1cccc(OC)c1)[C@H]2CC(=O)OCC | - | - | 83 | -
Cc1ccc(C(=O)n2nc(-c3ccco3)nc2N)cc1 | 81 | - | - | -
O=C(C[C@H]1CC[C@H](NC(=O)Nc2cc(F)ccc2F)[C@H](CO)O1)NCc1ccncn1 | - | . | . | .
CC(=O)N[C@@H]1CC[C@H](CCNC(=O)Nc2ccc(C(F)(F)F)cc2)O[C@@H]1CO | - | . | . | .
Cc1occc1C(=O)N/N=C/C1=C(N2CCOCC2)C(=C\c2ccc(Cl)cc2)/CC1 | . | - | . | .
O=C(COC(=O)CNC(=O)c1ccc(Cl)cc1Cl)NCc1ccco1 | - | - | - | 89
Cc1noc(C)c1NC(=O)Nc1ccc2c(c1)C(=O)N(C)[C@@H]1CC[C@H](CC(=O)N(C)C)O[C@H]1CO2 | - | . | . | .
COc1ccc(CCNC(=O)COc2ccc(N(C)S(=O)(=O)c3ccc(C)cc3)cc2)cc1 | - | - | . | .
COc1ccc(/C=C/C(=O)Nc2ccc(OC)nc2)cc1 | 84 | - | - | -
Cc1cc(Br)ccc1-n1[nH]c(C)c(C=Nc2cccc3nsnc23)c1=O | - | - | 77 | -
C[C@H](CO)N1C[C@H](C)[C@@H](CN(C)C(=O)Cc2ccccn2)Oc2ncc(C#CC3CC3)cc2C1=O | - | . | . | .
Cc1cccc(NC(=O)CNC(=O)Cn2ncc(Cl)c(Cl)c2=O)c1C | - | 57 | - | -
CN1C(=O)c2cc(NC(=O)C3CCOCC3)ccc2OC[C@@H]2O[C@H](CC(=O)NCC3CCCCC3)CC[C@@H]21 | - | . | . | .
Cn1c(/N=C/c2c(O)ccc3ccccc23)nc2ccccc21 | 75 | . | - | -
O=C(Nc1ccc(Cl)cc1)[C@@H]1[C@@H]2C(=O)N(c3cccc(F)c3)C(=O)[C@@H]2[C@H]2C=CC=NN21 | . | - | - | -
CC(=NNC(=O)c1ccncc1)c1ccccc1O | - | - | - | -
COc1ccc(CCNC(=O)C2CCCN(c3nc4ccccc4s3)C2)cc1OC (configuration not stated) | - | - | 79 | -
COc1cc(Cl)c(C)cc1NC(=O)COC(=O)c1cnc(C)cn1 | 95 | - | - | -
SMILES | Statin myotox sup | Vif imaging | SR-BI DiI inh | SR-BI uptake up
O=C(N[C@@H]1CC[C@@H](CC(=O)N2CCC(Cc3ccccc3)CC2)O[C@H]1CO)c1cnccn1 | - | . | . | .
COCC(=O)Nc1ccc2c(c1)[C@@H]1C[C@@H](CC(=O)N3CCCCC3)O[C@@H](CO)[C@@H]1O2 | - | . | . | .
Cc1ccc(S(=O)(=O)NC2=C(N3CCN(c4ccccc4F)CC3)C(=O)c3ccccc3C2=O)cc1 | - | - | 96.6! | -
CC(C)C(NC(=O)C12CC3CC(CC(C3)C1)C2)C(=O)N/N=C/C1=C(N2CCOCC2)C(=C\c2ccc([N+](=O)[O-])cc2)/CC1 (configuration not stated) | . | - | 98.9 | -
CC(C)NC(=O)Nc1cccc2c1O[C@@H](CN(C)S(=O)(=O)c1ccccc1)[C@@H](C)CN([C@@H](C)CO)C2=O | - | . | . | .
O=C(C[C@@H]1CC[C@@H]2[C@H](COC[C@@H](O)CN2C(=O)Nc2ccccc2)O1)NCc1ccncn1 | - | . | . | .
CCn1c2ccccc2c2cc(NC(=O)c3ccco3)ccc21 | - | - | 82 | -
O=C(CN(CC1CCCO1)S(=O)(=O)c1ccc(S(=O)(=O)NCC2CCCO2)cc1)Nc1ccccc1 (configuration not stated) | - | . | - | -
O=c1c(Br)ccc(Br)cc1Br | - | 167.8 | - | -
Cc1cccc(NC(=O)CNC(=O)CSc2ncccn2)c1C | - | - | - | -
CCN1CCN(C(=O)c2cnn3c(C(F)F)cc(-c4ccc(C)cc4)nc23)CC1 | - | - | - | -
CCn1c(=O)c2cc(C(=O)NCCN3CCOCC3)sc2c2ccccc21 | - | - | 88 | -
O=C(N/N=C/C1=C(N2CCOCC2)C(=C\c2ccccc2)/CC1)Nc1ccccc1 | . | - | 73.9 | -
Cc1ccc(-c2cc(C(=O)NCc3ccccn3)c3ccccc3n2)cc1 | - | 59.3 | - | -
CCSc1nnc(NC(=O)c2c(-c3ccccc3Cl)noc2C)s1 | 126 | . | - | -
CCCSc1ccc2nc(NC(=O)OC)[nH]c2c1 | - | 160 | - | -
N#C[C@H]1[C@@H](c2ccccc2)[C@H](CO)N1C(=O)Cc1ccccc1 | - | . | . | .
NNC(=O)c1nn(-c2ccc(Cl)cc2)cc1O | 113 | - | - | -
Cc1ccc(N2C(=O)N3[C@H](c4ccc(Br)cc4)[C@@H]4C(=O)N(C(C)(C)C)C(=O)[C@@H]4[C@]3(C)C2=O)cc1 | - | - | - | -
COc1cc(C(=O)Nc2cc(OC)c(OC)c(OC)c2)ccc1OCc1c(C)noc1C | - | - | 87 | -
Cc1cccc(NC(=O)c2ccc(N3CCCCC3)c([N+](=O)[O-])c2)n1 | - | - | 77 | -
O=C(C[C@@H]1C[C@@H]2c3cc(NC(=O)c4cccnc4)ccc3O[C@@H]2[C@H](CO)O1)NCc1ccc(Oc2ccccc2)cc1 | - | . | . | .
C[C@@H]1CN([C@@H](C)CO)S(=O)(=O)c2ccc(/C=C/c3ccccc3)cc2O[C@@H]1CN(C)C(=O)c1ccccc1 | - | . | . | .
O=C(Cn1cc(C(=O)C(=O)N2CCOCC2)c2ccccc21)Nc1cccc(C(F)(F)F)c1 | - | 70.2 | . | .
CCOC(=O)COc1ccc(S(=O)(=O)c2ccc(OCC(=O)OCC)cc2)cc1 | - | 120 | - | -
C[C@H]1CN([C@@H](C)CO)C(=O)c2cc(C3=CCCC3)cnc2O[C@@H]1CN(C)C(=O)NC1CCCC1 | - | . | . | .
CC1=NN(C(=O)c2ccc(Br)cc2)C(O)(C(F)(F)OC(F)(F)F)C1 (configuration not stated) | - | - | 78 | -
Cc1cccc(C(=O)OCC(=O)c2ccc3c(c2)NC(=O)CO3)c1 | . | - | - | -
COc1ccc([N+](=O)[O-])cc1NC(=O)c1ccccc1SC | - | - | 77.3 | -
